≈ marks a conversion by molar mass, not a printed value. Calls of active or inactive are those of the source. The rule behind the calls is not given here.
What was measured:
Nakaseomyces glabratus [1] = assay: Antimicrobial activity against Candida glabrata after 16 to 18 hrs by microbroth dilution assay; type: functional
Summary of the method: (§1)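 Broth microdilution susceptibility testing, adapted with minor changes from a published method, incubated at 37 °C for 16–18 h; read-out is the minimum inhibitory concentration. C. krusei and C. glabrata strains came from the University of Texas Medical Center. C. albicans UCD FR1 was raised in-house by repeated passage through Sabouraud medium containing inhibitory fluconazole concentrations.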

Candida albicans [2] = assay: Antimicrobial activity against fluconazole-resistant Candida albicans ATCC 14503 after 16 to 18 hrs by microbroth dilution assay; type: functional; summary of the method: as §1
Pichia kudriavzevii [3] = assay: Antimicrobial activity against Candida krusei after 16 to 18 hrs by microbroth dilution assay; type: functional; summary of the method: as §1
Candida albicans [4] = assay: Antimicrobial activity against Candida albicans UCD FRI after 16 to 18 hrs by microbroth dilution assay; type: functional; summary of the method: as §1
Oryctolagus cuniculus = species on record: Oryctolagus cuniculus; assay: Inhibition of IP3-sensitive Ca2+ channel activity in endoplasmic reticulum of rabbit cerebellum assessed as Ca2+ release; type: tissue-based
Nakaseomyces glabratus [5] = assay: Antimicrobial activity against Candida glabrata up to 300 ug/disk by disk diffusion method; type: functional, organism-based
Summary of the method: (§2)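 Disk diffusion antifungal test, up to 300 μg/disk, read as a zone of inhibition. C. glabrata and C. krusei were clinical strains from the University of Texas Medical Center. C. albicans UCD FR1 was raised in-house by repeated passage through Sabouraud medium containing inhibitory concentrations of fluconazole.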

Candida albicans [6] = assay: Antimicrobial activity against fluconazole-resistant Candida albicans ATCC 14503 up to 300 ug/disk by disk diffusion method; type: functional, organism-based
Candida albicans [7] = assay: Antimicrobial activity against Candida albicans UCD FRI up to 300 ug/disk by disk diffusion method; type: functional, organism-based; summary of the method: as §2
Pichia kudriavzevii [8] = assay: Antimicrobial activity against Candida krusei up to 300 ug/disk by disk diffusion method; type: functional, organism-based; summary of the method: as §2

OC(Cn1cncn1)(Cn1cncn1)c1ccc(F)cc1F [FLUCONAZOLE] showed an MIC (Nakaseomyces glabratus [1]) of 100 mg/L (≈ 327 µM), an MIC (Candida albicans [2]) of 1 mg/L (≈ 3.27 µM) and an MIC (Pichia kudriavzevii [3]) of 100 mg/L (≈ 327 µM). The MIC (Candida albicans [4]) was 100 mg/L (≈ 327 µM).

Work on C1CCC[C@@H]2CCCN3CC[C@@H](CCCCCC[C@@H]4CCCN5CC[C@@H](CC1)O[C@@H]45)O[C@@H]23 yielded an MIC (Nakaseomyces glabratus [1]) of 100 mg/L (≈ 224 µM), an MIC (Candida albicans [2]) of 100 mg/L (≈ 224 µM) and an MIC (Pichia kudriavzevii [3]) of 100 mg/L (≈ 224 µM). For the same compound, the MIC (Candida albicans [4]) was 100 mg/L (≈ 224 µM).

In the case of C1CCC[C@H]2CCCN3CC[C@@H](CCCCCC[C@@H]4CCCN5CC[C@@H](CC1)O[C@@H]45)O[C@@H]23, the MIC (Nakaseomyces glabratus [1]) is reported as 30 mg/L (≈ 67.2 µM), the ED50 (Oryctolagus cuniculus) is reported as 0.3 µM and the MIC (Candida albicans [2]) is reported as 100 mg/L (≈ 224 µM). It also gave an MIC (Pichia kudriavzevii [3]) of 30 mg/L (≈ 67.2 µM) and an MIC (Candida albicans [4]) of 100 mg/L (≈ 224 µM).

Compound O[C@]12CCCCCC[C@@H]3CCN4CCC[C@H](CCCCCC[C@@H]5CCN(CCC1)[C@H]2O5)[C@@H]4O3 [(+)-DEMETHYLXESTOSPONGIN B] has an MIC (Nakaseomyces glabratus [1]) of 30 mg/L (≈ 64.8 µM), an MIC (Candida albicans [2]) of 100 mg/L (≈ 216 µM) and an MIC (Pichia kudriavzevii [3]) of 30 mg/L (≈ 64.8 µM). The MIC (Candida albicans [4]) was 30 mg/L (≈ 64.8 µM).

For O[C@]12CCCCCC[C@@H]3CCN4CCC[C@@H](CCCCCC[C@@H]5CCN(CCC1)[C@H]2O5)[C@@H]4O3, the MIC (Nakaseomyces glabratus [1]) was 100 mg/L (≈ 216 µM), the ED50 (Oryctolagus cuniculus) was 0.8 µM and the MIC (Candida albicans [2]) was 100 mg/L (≈ 216 µM). For the same compound, the MIC (Pichia kudriavzevii [3]) was 100 mg/L (≈ 216 µM) and the MIC (Candida albicans [4]) was 100 mg/L (≈ 216 µM).

Compound C[C@@H]1[C@H](O)[C@@H](C)/C=C/C=C/C=C/C=C/C=C/C=C/C=C/[C@H](O[C@@H]2O[C@H](C)[C@@H](O)[C@H](N)[C@@H]2O)C[C@@H]2O[C@](O)(C[C@@H](O)C[C@@H](O)[C@H](O)CC[C@@H](O)C[C@@H](O)CC(=O)O[C@H]1C)C[C@H](O)[C@H]2C(=O)O [AMPHOTERICIN B] has an MIC (Nakaseomyces glabratus [1]) of 1 mg/L (≈ 1.08 µM), an MIC (Candida albicans [2]) of 0.3 mg/L (≈ 0.325 µM) and an MIC (Candida albicans [4]) of 1 mg/L (≈ 1.08 µM).

With O[C@H]1C[C@H]2CCCCCC[C@@H]3CCN4CCC[C@@H](CCCCCC[C@@H]5CCN(C1)[C@H]2O5)[C@@H]4O3 the Activity (Nakaseomyces glabratus [5]) was “inactive”, the Activity (Candida albicans [6]) was “inactive” and the ED50 (Oryctolagus cuniculus) was 6.4 µM. The Activity (Candida albicans [7]) was “inactive” and the Activity (Pichia kudriavzevii [8]) was “inactive”.
